Here are results for 16 compounds from ChEMBL document CHEMBL4359926, “Design, synthesis, and evaluation of potent novel peroxisome proliferator-activated receptor γ indole partial agonists” (Bioorg Med Chem Lett, 2019).

The structures appear in SMILES notation. Activity calls are given as the source filed them. No cut-off for these calls is given here.

The target of data set [1] is T1, PPARgamma2 (peroxisome proliferator-activated receptor gamma) (Homo sapiens, UniProt P37231).
T1 sequence (P37231 whole entry): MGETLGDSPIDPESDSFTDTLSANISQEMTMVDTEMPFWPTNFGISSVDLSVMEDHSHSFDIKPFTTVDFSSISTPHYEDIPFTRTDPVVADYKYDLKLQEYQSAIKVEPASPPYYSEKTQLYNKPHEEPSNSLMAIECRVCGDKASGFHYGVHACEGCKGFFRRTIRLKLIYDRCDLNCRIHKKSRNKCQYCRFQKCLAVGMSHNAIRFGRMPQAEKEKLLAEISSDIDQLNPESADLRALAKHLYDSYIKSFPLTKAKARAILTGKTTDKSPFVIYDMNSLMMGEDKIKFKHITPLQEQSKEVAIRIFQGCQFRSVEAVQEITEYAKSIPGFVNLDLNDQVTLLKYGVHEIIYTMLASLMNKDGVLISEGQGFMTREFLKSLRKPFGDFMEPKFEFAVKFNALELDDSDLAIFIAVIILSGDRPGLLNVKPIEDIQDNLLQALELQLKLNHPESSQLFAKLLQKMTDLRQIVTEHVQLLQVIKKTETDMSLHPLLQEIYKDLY
In words: Transactivation activity at human PPARgamma2 cotransfected with PPRE X3-TK-luc in human HEK293 cells incubated for 24 hrs by luciferase reporter gene assay relative to rosiglitazone. In kind it is cell-based. A digest of the protocol:
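HEK-293 cells grown in DMEM with 4.5 g/liter glucose and 10% bovine calf serum at 37°C, 5% CO₂. Co-transfected with human PPARγ2 plasmid and PPRE X3-TK-luc, then left 16 h. Compounds at 100 to 0.001 μM (10-fold steps), 0.1% DMSO final, for 24 h. Lysate luciferase read by luminescence.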

For data set [2], the target named is T2, Peroxisome proliferator-activated receptor gamma (Homo sapiens, UniProt P37231).
T2 sequence (P37231 whole entry): T1 sequence (P37231 whole entry)
The experiment in a line: Displacement of fluormone PPAR green tracer ligand from recombinant GST-tagged PPARgamma ligand binding domain (unknown origin) incubated for 4 hrs by competitive fluorescence polarization binding assay. Background: Polarisation of emitted light reports the rotation of a fluorescent probe.

The target of data set [3] is T3, Peroxisome proliferator-activated receptor gamma (Mus musculus, UniProt P37238).
T3 sequence (P37238 whole entry): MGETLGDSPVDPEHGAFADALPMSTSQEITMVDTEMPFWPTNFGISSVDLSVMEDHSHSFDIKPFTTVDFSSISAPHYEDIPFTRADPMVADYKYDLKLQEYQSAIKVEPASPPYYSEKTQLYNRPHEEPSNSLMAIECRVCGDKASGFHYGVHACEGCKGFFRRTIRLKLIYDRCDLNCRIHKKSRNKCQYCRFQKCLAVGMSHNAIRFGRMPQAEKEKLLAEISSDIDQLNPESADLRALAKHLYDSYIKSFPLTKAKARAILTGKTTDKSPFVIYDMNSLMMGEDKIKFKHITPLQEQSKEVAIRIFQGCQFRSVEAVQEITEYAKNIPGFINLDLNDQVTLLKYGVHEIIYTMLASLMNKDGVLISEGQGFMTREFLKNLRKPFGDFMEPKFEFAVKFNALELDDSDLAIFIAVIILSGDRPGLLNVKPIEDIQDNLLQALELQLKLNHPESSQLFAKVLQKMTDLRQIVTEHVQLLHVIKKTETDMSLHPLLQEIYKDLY
The experiment in a line: Induction of PPARgamma-mediated adipogenesis in mouse 3T3L1 cells assessed as upregulation of FABP4 mRNA expression at 10 uM by qRT-PCR analysis. In kind it is cell-based. A digest of the protocol: (§1)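 Confluent 3T3-L1 cells were differentiated in 10% FBS/DMEM with 0.5 mmol/L IBMX, 1 μmol/L dexamethasone and 10 μg/mL insulin plus compounds (10 μM) for 48 h, then 10 μg/mL insulin alone for another 48 h. RNA was extracted and analyzed by qRT-PCR (35 cycles). Relative mRNA was calculated by ΔΔCt normalized to TBP.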
In general terms: Quantitative PCR measures a nucleic acid by following its amplification.

The target of data set [4] is T4, Peroxisome proliferator-activated receptor gamma (Mus musculus) (UniProt P37238).
T4 sequence (whole entry): T3 sequence (P37238 whole entry)
The experiment in a line: Partial agonist activity at PPARgamma in mouse 3T3-L1 cells assessed as decrease in PPARgamma S273 phosphorylation by measuring upregulation of adipsin mRNA expression at 10 uM by qRT-PCR analysis. In kind it is cell-based.

The target of data set [5] is T4, Peroxisome proliferator-activated receptor gamma (Mus musculus). The experiment in a line: Partial agonist activity at PPARgamma in mouse 3T3L1 cells assessed as decrease in PPARgamma S273 phosphorylation by measuring upregulation of Car3 mRNA expression at 10 uM by qRT-PCR analysis. In kind it is cell-based.
In data set [6] the target is T3, Peroxisome proliferator-activated receptor gamma. In words: Induction of PPARgamma-mediated adipogenesis in mouse 3T3L1 cells assessed as upregulation of Glut4 mRNA expression at 10 uM by qRT-PCR analysis. The class given is cell-based. A digest of the protocol: as §1
Data set [7] concerns the target T4, Peroxisome proliferator-activated receptor gamma (Mus musculus). The experiment in a line: Partial agonist activity at PPARgamma in mouse 3T3-L1 cells assessed as decrease in PPARgamma S273 phosphorylation at 10 uM preincubated for 24 hrs followed by TNFalpha stimulation for 3 hrs by Western blotting analysis. (A western blot detects proteins with antibodies after separation by electrophoresis.)

For data set [8] the target is unchanged. The experiment in a line: Partial agonist activity at PPARgamma in mouse 3T3-L1 cells assessed as decrease in PPARgamma S273 phosphorylation by measuring upregulation of adiponectin mRNA expression at 10 uM by qRT-PCR analysis. The class given is cell-based.
The target in data set [9] is T3, Peroxisome proliferator-activated receptor gamma. In words: Induction of PPARgamma-mediated adipogenesis in mouse 3T3L1 cells assessed as upregulation of LPL mRNA expression at 10 uM by qRT-PCR analysis. The class given is cell-based. A digest of the protocol: as §1
The target in data set [10] is T5, Peroxisome proliferator-activated receptor gamma (Homo sapiens) (UniProt P37231).
T5 sequence (whole entry): T1 sequence (P37231 whole entry)
In words: Potency index, ratio of UHC1 IC50 to compound IC50 for displacement of fluormone PPAR green tracer ligand from recombinant GST-tagged PPARgamma ligand binding domain (unknown origin) incubated for 4 hrs by competitive fluorescence polarization binding assay.

The target of data set [11] is T3, Peroxisome proliferator-activated receptor gamma. The experiment in a line: Induction of PPARgamma-mediated adipogenesis in mouse 3T3L1 cells assessed as increase in cell differentiation at 10 uM compound treatment renewed every 2 days and measured on day 7 by Oil-red O staining based assay. The settings on record: 48 h. A digest of the protocol:
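3T3-L1 cells were induced with DMEM/10% FBS containing 1 μg/ml insulin, 1 μM dexamethasone and 0.5 mM IBMX plus compounds (10 μM) for 48 h. They were then kept in maintenance DMEM/10% FBS with compounds, with medium renewed every 2 days. At day 7 cells were fixed in 4% formaldehyde for 30 min and stained with 0.3% Oil Red O for 1 h at 37 °C. Lipid droplets were viewed by microscopy; DMSO 0.1% final.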

The IC50 is the midpoint of a concentration-inhibition curve. One may read the Ki as a measure of affinity in units of concentration, obtained from inhibition or displacement. In the case of `Cc1c(C)n(Cc2ccc(-c3ccccc3C(=O)O)cc2)c2ccc(C(=O)NCc3cccc(OCC(=O)O)c3)cc12`, the Emax at 24 h in data set [1] came out at 56%. In [2], the IC50 was 66 nM and the inhibition constant (Ki) was 52 nM.

For the compound `Cc1c(C)n(Cc2ccc(-c3ccccc3C(=O)O)cc2)c2ccc(C(=O)NCc3ccccn3)cc12`, the Emax at 24 h in data set [1] came to 15%. Also, in data set [2], the IC50 amounted to 34 nM and the Ki worked out at 27 nM.

For the compound `COc1cc(CNC(=O)c2ccc3c(c2)c(C)c(C)n3Cc2ccc(-c3ccccc3C(=O)O)cc2)ccc1O`, the outcome in [3], in data set [6] and in data set [9] was Active. Also, the result in data set [4], in data set [5] and in data set [8] was Active. This compound also displayed an Emax at 24 h in data set [1] of 15%. The IC50 in data set [2] amounted to 17 nM. In addition, the Ki in [2] came out at 13 nM. In addition, in data set [7], the inhibition result is “Active”. Further, the Ratio IC50 in data set [10] was above 30.

Regarding `Cc1c(C)n(Cc2ccc(-c3ccccc3C(=O)O)cc2)c2ccc(C(=O)NCc3ccc(S(N)(=O)=O)cc3)cc12`, in [1], the Emax at 24 h came to 0%. Moreover, in data set [2], the IC50 amounted to 312 nM and the Ki was determined as 244 nM.

As to `Cc1c(C)n(Cc2cccc(C(F)(F)F)c2)c2ccc(C(=O)NCc3ccccn3)cc12`, in data set [1], the Emax at 24 h came out at 59%. Besides, in data set [2], the 50% inhibitory concentration (IC50) came to 185 nM and the Ki came to 144 nM.

Consider `CN(CCOc1ccc(CC2SC(=O)NC2=O)cc1)c1ccccn1` (configuration not stated) [ROSIGLITAZONE], for which the result in data set [11], in [3], in data set [6] and in data set [9] was Active. Besides, the inhibition entry in data set [7] was “Active”.

`Cc1c(C)n(Cc2ccc(-c3ccccc3C(=O)O)cc2)c2ccc(C(=O)NC3CCNCC3)cc12` returned an Emax at 24 h in [1] of 17%. Also, in data set [2], the IC50 turned out to be 41300 nM and the inhibitory constant (Ki) came to 32200 nM.

As to `Cc1c(C)n(Cc2ccc(-c3ccccc3C(=O)O)cc2)c2ccc(C(=O)NCCc3ccc(O)cc3)cc12`, the Emax at 24 h in [1] came out at 31%. Further, in [2], the IC50 stood at 48 nM and the Ki stood at 38 nM.

In [1], `Cc1c(C)n(Cc2ccc(-c3ccccc3C(=O)O)cc2)c2ccc(C(=O)NCC3CCNCC3)cc12` showed an Emax at 24 h of 11%. Also, in data set [2], the IC50 was determined as 12100 nM and the Ki was 9460 nM.

Take `Cc1c(C)n(Cc2ccc(-c3ccccc3C(=O)O)cc2)c2ccc(C(=O)NCc3cccnc3)cc12`: the Emax at 24 h in data set [1] was found to be 45%. In data set [2], the IC50 was 536 nM and the Ki was found to be 440 nM. In [7], the inhibition entry was “Active”.

The compound `Cc1c(C)n(Cc2cccc(C(F)(F)F)c2)c2ccc(C(=O)N[C@@H](Cc3ccc(O)cc3)C(=O)O)cc12` had an Emax at 24 h in [1] of 44%. In [2], the IC50 is 346 nM and the Ki turned out to be 270 nM.

For the compound `Cc1c(C)n(Cc2ccc(-c3ccccc3C(=O)O)cc2)c2ccc(C(=O)O)cc12`, in [1], the Emax at 24 h turned out to be 16%. Moreover, in [2], the IC50 was 4870 nM and the Ki worked out at 3800 nM.

`Cc1c(C)n(Cc2cccc(C(F)(F)F)c2)c2ccc(C(=O)NCc3ccc4c(c3)OCO4)cc12`: the Emax at 24 h in [1] was determined as 32%. Besides, the IC50 in data set [2] was 16 nM.

In turn, `COc1cc(CNC(=O)c2ccc3c(c2)c(C)c(C)n3Cc2cccc(C(F)(F)F)c2)ccc1O` came in with an Emax at 24 h in data set [1] of 46%. For the same compound, the IC50 in data set [2] came out at 10 nM.

In [1], `COc1ccc(OC)c(CNC(=O)c2ccc3c(c2)c(C)c(C)n3Cc2cccc(C(F)(F)F)c2)c1` registered an Emax at 24 h of 27%. Further, in data set [2], the IC50 was 48 nM and the Ki came out at 38 nM.

Take `Cc1c(C)n(Cc2ccc(-c3ccccc3C(=O)O)cc2)c2ccc(C(=O)NCc3ccc4c(c3)OCO4)cc12`: in data set [1], the Emax at 24 h amounted to 36%. In data set [2], the IC50 was 15 nM and the Ki came out at 12 nM.
